The results in this text go back to ChEMBL document CHEMBL1126843, “Non-amine based analogues of lavendustin A as protein-tyrosine kinase inhibitors” (J Med Chem, 1993).

Assay [1] is described as follows: Inhibition of epidermal growth factor receptor (EGFR) autophosphorylation. Type of assay: functional.
A short description of assay [2]: (§1) Inhibition of c-erb B-2/HER2/neu receptor. Type of assay: functional. A digest of the protocol: (§2)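 HER2/neu immunoprecipitated from SK-BR-3 breast cancer cells (1-2 × 10^6 cells per assay) on plates coated with goat anti-mouse Ig and anti-HER2 mAb (20 μg/mL), blocked with gelatin/glycine. Lysates bound overnight on ice, then washed. Kinase reaction in 25 mM HEPES pH 7.2, 3 mM MnCl2, 20 mM MgCl2, 0.1% NP-40 and 1 µCi [γ-32P]ATP, 20 min at 25 °C. Products run on 7.5% reducing SDS-PAGE; inhibition calculated from densitometric band densities.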

Assay [3] addresses Tyrosine-protein kinase Lck (Homo sapiens, UniProt P06239). The assay is described as follows: Inhibition of p56lck autophosphorylation. The class given is functional.
Assay [4] is described as follows: as §1. A digest of the protocol:
as §2

The nature of assay [5]: Inhibition of epidermal growth factor receptor (EGFR).

Sequence of Tyrosine-protein kinase Lck (P06239 whole entry): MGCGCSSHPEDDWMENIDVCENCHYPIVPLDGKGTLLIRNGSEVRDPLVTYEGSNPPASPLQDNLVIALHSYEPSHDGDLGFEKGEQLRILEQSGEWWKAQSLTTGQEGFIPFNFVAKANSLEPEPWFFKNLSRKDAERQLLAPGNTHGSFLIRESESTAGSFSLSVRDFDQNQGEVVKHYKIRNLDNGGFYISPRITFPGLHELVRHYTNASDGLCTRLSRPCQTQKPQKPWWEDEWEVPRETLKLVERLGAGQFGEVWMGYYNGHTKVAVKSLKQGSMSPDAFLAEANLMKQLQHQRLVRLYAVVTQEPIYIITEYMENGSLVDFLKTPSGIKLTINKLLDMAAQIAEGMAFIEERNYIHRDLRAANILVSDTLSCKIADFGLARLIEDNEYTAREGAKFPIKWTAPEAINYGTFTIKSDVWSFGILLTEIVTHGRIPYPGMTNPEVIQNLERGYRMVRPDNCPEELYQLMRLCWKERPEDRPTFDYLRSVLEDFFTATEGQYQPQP

`O=C(O)c1cc(N(Cc2ccccc2O)Cc2cc(O)ccc2O)ccc1O` [LAVENDUSTIN A]: the IC50 was 7 µM in assay [1], 9 µM in assay [2] and 8 µM in assay [3].
Take `O=C(O)c1cc(CCc2ccc(O)c(O)c2)ccc1O`: the IC50 in assay [4] was 0.6 µM; in assay [5], 12 µM; in assay [3] it was 1 µM.
Consider `O=C(O)c1cc(/C=C/c2cc(O)ccc2O)ccc1O`, for which the IC50 in assay [1] stood at 2 µM; in assay [2] it was 0.6 µM; in assay [3] it was 0.06 µM.
Consider `O=C(O)c1cc(/N=C/c2cc(O)ccc2O)ccc1O`, for which the IC50 is 9 µM in assay [1], 70 µM in assay [2] and 85 µM in assay [3].
Regarding `O=C(O)c1cc(CCc2cc(O)ccc2O)ccc1O`, the IC50 in assay [1] is 20 µM; in assay [2], 4 µM; in assay [3] it was 1 µM.
As for `O=C(O)c1cc(/C=C/c2ccc(O)c(O)c2)ccc1O`, the values for the IC50 in assay [1] and in assay [2] were 5 µM and 0.2 µM, respectively.
With `O=C(O)c1cc(NCc2cc(O)ccc2O)ccc1O` [LAVENDUSTIN C], the IC50 was found to be 4 µM in assay [1], 0.9 µM in assay [2] and 10 µM in assay [3].
